Laboratory results reported in ChEMBL document CHEMBL3351851, “Discovery and optimization of novel small-molecule HIV-1 entry inhibitors using field-based virtual screening and bioisosteric replacement” (Bioorg Med Chem Lett, 2014).
pIC50: −log10 of the molar value.

Assays:
[1] = test system: Human immunodeficiency virus 1; assay: Antiviral activity against Human immunodeficiency virus type 1 (isolate YU2) pseudotyped virus expressed in human U87 cells after 48 hrs by cell-based luciferase reporter gene assay; format: functional, U-87MG ATCC; conditions: Human immunodeficiency virus 1, isolate YU2, U-87 MG
Method in brief: (§1)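 Envelope-pseudotyped, single-round luciferase-reporter virus was made in 293T cells co-transfected with pNL4-3-LucR+E- and the matching Env vector. U87-CD4/CCR5 or U87-CD4/CXCR4 cells were seeded at 1.2x10⁴ per well and infected next day with 20 ng p24 per well plus compound (6–9 dilutions, 1:10 or 1:5, triplicate) or DMSO. Luciferase was read at 48 h; % infection is relative to DMSO wells.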

[2] = test system: Human immunodeficiency virus 1; assay: Antiviral activity against HIV1 pseudotyped virus expressed in human U87 cells co-expressing AMLV envelope after 48 hrs by cell-based luciferase reporter gene assay; format: functional, organism-based; conditions: u-87mg atcc
Method in brief: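 Single-round infection of U87-CD4/CCR5 or U87-CD4/CXCR4 cells (seeded at 1.2x10⁴/well, infected next day) with 20 ng p24 per well of luciferase-reporter pseudovirus made in 293T cells using pNL4-3-LucR⁺E⁻. Compounds were applied in six to nine serial dilutions (1:10 or 1:5) alongside DMSO, in triplicate. Luciferase was read at 48 h, and percent infection was taken relative to DMSO wells.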

[3] = test system: Human immunodeficiency virus 1; assay: Antiviral activity against Human immunodeficiency virus type 1 (JRCSF ISOLATE) pseudotyped virus expressed in human U87 cells after 48 hrs by luciferase reporter gene assay; format: functional, cell-based, U-87MG ATCC; conditions: Human immunodeficiency virus 1, JRCSF ISOLATE, U-87 MG; method in brief: as §1
[4] = test system: Human immunodeficiency virus 1; assay: Antiviral activity against HIV1 isolate Hxbc2 pseudotyped virus expressed in human U87 cells after 48 hrs by luciferase reporter gene assay; format: functional, organism-based, U-87MG ATCC; conditions: Human immunodeficiency virus 1, isolate Hxbc2, U-87 MG; method in brief: as §1
[5] = test system: Human immunodeficiency virus 2; assay: Antiviral activity against HIV2 isolate CDC310319 infected in human PBMC; format: functional, organism-based; conditions: Human immunodeficiency virus 2, isolate CDC310319
[6] = test system: Human immunodeficiency virus 1; assay: Antiviral activity against HIV1 subtype A isolate 92UG037 infected in human PBMC; format: functional, organism-based; conditions: Human immunodeficiency virus 1, isolate 92UG037
[7] = test system: Human immunodeficiency virus 1; assay: Antiviral activity against HIV1 subtype B isolate 91US004 infected in human PBMC; format: functional, organism-based; conditions: Human immunodeficiency virus 1, isolate 91US004
[8] = test system: Human immunodeficiency virus 1; assay: Antiviral activity against HIV1 subtype B isolate 94US_33931N infected in human PBMC; format: functional, organism-based; conditions: Human immunodeficiency virus 1, isolate 94US_33931N
[9] = test system: Human immunodeficiency virus 1; assay: Antiviral activity against HIV1 subtype C isolate 98US_MSC5016 infected in human PBMC; format: functional, organism-based; conditions: Human immunodeficiency virus 1, isolate 98US_MSC5016
[10] = test system: Human immunodeficiency virus 1; assay: Antiviral activity against HIV1 subtype D isolate 99UG_A07412M1 infected in human PBMC; format: functional, organism-based; conditions: Human immunodeficiency virus 1, isolate 99UG_A07412M1
[11] = Antiviral index, ratio of TC50 for human PBMC to IC50 for HIV1 subtype A isolate 92UG037
[12] = Antiviral index, ratio of TC50 for human PBMC to IC50 for HIV1 subtype B isolate 91US004
[13] = Antiviral index, ratio of TC50 for human PBMC to IC50 for HIV1 subtype B isolate 94US_33931N
[14] = Antiviral index, ratio of TC50 for human PBMC to IC50 for HIV1 subtype C isolate 98US_MSC5016
[15] = Antiviral index, ratio of TC50 for human PBMC to IC50 for HIV1 subtype D isolate 99UG_A07412M1

| Compound | pIC50 [1] | IC50 [2] | pIC50 [3] | pIC50 [4] | also measured |
| --- | --- | --- | --- | --- | --- |
| O=C(CSc1ncnc2sccc12)N1CCN(C(=O)c2cccs2)CC1 | 4.47 | Not Active | – | – | – |
| O=C(c1ccccc1)N1CCN(C(=O)c2ccc3c4c(cccc24)CC3)CC1 | 4.88 | Not Active | – | – | – |
| O=C(COc1cccc2ccccc12)N1CCN(C(=O)c2ccccc2)CC1 | 4.27 | Not Active | – | – | – |
| O=C(Cc1cccc2ccccc12)N1CCN(C(=O)c2ccco2)CC1 | 4.10 | Not Active | – | – | – |
| Cc1cc(C)nc(SCC(=O)N2CCN(C(=O)c3ccccc3)CC2)n1 | 3.82 | Not Active | – | – | – |
| O=C(c1ccccc1)N1CC2CN(C(=O)c3ccc4c5c(cccc35)CC4)CC2C1 (stereo not given) | – | Not Active | 4.00 | – | – |
| COc1cnc(Cl)c2[nH]cc(C(=O)C(=O)N3CC4CN(C(=O)c5ccccc5)CC4C3)c12 (stereo not given) | – | Not Active | 6.01 | 4.77 | – |
| COc1ncc(OC)c2c(C(=O)C(=O)N3CC4CN(C(=O)c5ccccc5)CC4C3)c[nH]c12 (stereo not given) | – | Not Active | 7.05 | 6.72 | – |
| COc1cnc(-n2cnc(C)n2)c2[nH]cc(C(=O)C(=O)N3CC4CN(C(=O)c5ccccc5)CC4C3)c12 (stereo not given) | – | Not Active | 9.10 | 9.00 | – |
| COc1cnc(-n2cnc(C)n2)c2[nH]cc(C(=O)C(=O)N3CC4CN(C(=O)C5=CCCCC5)CC4C3)c12 (stereo not given) | – | Not Active | 8.70 | 9.22 | pIC50 [5]: < 4.00; pIC50 [6]: 4.60; pIC50 [7]: 6.71; pIC50 [8]: 9.22; pIC50 [9]: 5.41; pIC50 [10]: 6.31; Ratio [11]: >3.97; Ratio [12]: >513; Ratio [13]: >166666; Ratio [14]: >25.6; Ratio [15]: >204 |
